Test results taken from ChEMBL document CHEMBL3822403, “Discovery, Optimization, and Biological Evaluation of Sulfonamidoacetamides as an Inducer of Axon Regeneration” (J Med Chem, 2016).
Activity calls are given as the source filed them. The rule behind the calls is not given here.

System: Rattus norvegicus
Assay: Induction of axonal outgrowth of RGC in Sprague-Dawley rat optic nerve injury model assessed as regeneration of 500 to 1500 um crushed optic nerves at 0.22 ug/eye administered intravitreously once in 4 days for 3 weeks by measuring optic nerve injury by GAP-43 expression based microscopy (reference value: 0.22 +/- 0.081)
Format: functional
Conditions: not given

Row | SMILES | Activity
1 | COc1ccncc1NC(=O)CN(c1ccccc1OC)S(=O)(=O)c1ccc(C)cc1 | 0.7

System: P19
Assay: Induction of neurite outgrowth in mouse P19 cells transfected with neuroD2 at 10 to 20 uM after 48 hrs by DAPI staining based confocal fluorescence image analyzer relative to control
Format: functional
Conditions: not given
Procedure, shortened: (§1)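 P19 cells transfected with NeuroD2 cDNA, replated 12 h later at 8,000 cells/well in MEM, 5% FBS, 1 mM pyruvate, 2 mM glutamate; after 24 h compound exposure 48 h. βIII tubulin immunofluorescence with DAPI, four fields/well imaged at 10x, neurite outgrowth relative to DMSO-treated cells.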

Row | SMILES | fold change (FC)
2 | CCOc1ccccc1NC(=O)CN(c1ccccc1OC)S(=O)(=O)c1ccc(C)cc1 | 3.2

System: not listed separately
Assay: Metabolic stability in mouse liver S9 fraction assessed as compound remaining after 30 mins
Format: ADME, subcellular
Conditions: read-out: Stability

Row | SMILES | remaining at 0.5 h [%]
3 | COc1ccc(CCN(C)CCCC(C#N)(c2ccc(OC)c(OC)c2)C(C)C)cc1OC (stereo not drawn) [VERAPAMIL] | 23.1
4 | CCOc1ccccc1NC(=O)CN(c1ccccc1OC)S(=O)(=O)c1ccc(C)cc1 | 0.7
5 | COc1ccc(S(=O)(=O)N(CC(=O)Nc2cc(OC)ccc2OC)c2ccccc2OC)cc1 | 0.4
6 | COC(=O)c1ccccc1NC(=O)CN(c1ccccc1OC)S(=O)(=O)c1ccc(C)cc1 | 0.3
7 | COc1ccncc1NC(=O)CN(c1ccccc1OC)S(=O)(=O)c1ccc(C)cc1 | 61.2
8 | CC(=O)Nc1ccc(O)cc1 [ACETAMINOPHEN] | 97.7
9 | COc1ccc(NC(=O)CN(c2ccccc2OC)S(=O)(=O)c2ccc(Cl)cc2)c(OC)c1 | 0.4

System: Hippocampal neurone
Assay: Induction of neurite outgrowth in Sprague-Dawley rat primary hippocampal neurons after 48 hrs by DAPI staining based confocal fluorescence image analyzer
Format: functional
Conditions: not given
Procedure, shortened: (§2)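 E18 Sprague-Dawley rat hippocampus and cortex dissociated separately, seeded at 2,000 cells/well in Neurobasal/B27 with 2 mM glutamate; after 24 h treated 48 h. Fixed, stained anti-βIII tubulin with DAPI nuclei; four fields per well imaged at 10x, neurite total length per neuron; mean ± SD, n=3.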

Row | SMILES | Activity
10 | COc1ccc(OC)c(NC(=O)CN(c2ccccc2OC)S(=O)(=O)c2ccc(F)cc2)c1 | Active
11 | COc1ccc(OC)c(NC(=O)CN(c2ccccc2OC)S(=O)(=O)c2ccc(Br)cc2)c1 | Active
12 | COc1ccccc1N(CC(=O)Nc1cccc2ncccc12)S(=O)(=O)c1ccc(C)cc1 | Active
13 | CCc1ccccc1NC(=O)CN(c1ccccc1OC)S(=O)(=O)c1ccc(C)cc1 | Active
14 | CCOc1ccccc1NC(=O)CN(c1ccccc1C)S(=O)(=O)c1ccc(C)cc1 | Active
15 | CCOc1ccccc1NC(=O)CN(c1ccccc1Cl)S(=O)(=O)c1ccc(C)cc1 | Active
16 | CCOc1ccccc1CNC(=O)CN(c1ccccc1OC)S(=O)(=O)c1ccc(C)cc1 | Active
17 | CCOc1ccccc1NC(=O)CN(c1ccccc1)S(=O)(=O)c1ccc(C)cc1 | Active
18 | COc1ccncc1NC(=O)CN(c1ccccc1OC)S(=O)(=O)c1ccc(Br)cc1 | Active
19 | CCOc1ccccc1NC(=O)CN(c1ccccc1OC)S(=O)(=O)c1ccc(C)cc1 | Active
20 | COc1ccc(OC)c(NC(=O)CN(Cc2ccc(C)cc2)c2ccccc2OC)c1 | Active
21 | COc1ccccc1N(CC(=O)Nc1ccccc1Br)S(=O)(=O)c1ccc(C)cc1 | Active
22 | COc1ccc(S(=O)(=O)N(CC(=O)Nc2cc(OC)ccc2OC)c2ccccc2OC)cc1 | Active
23 | COc1ccccc1N(CC(=O)Nc1cccnc1OC)S(=O)(=O)c1ccc(C)cc1 | Active
24 | COc1ccccc1N(CC(=O)Nc1cnc2ccccc2c1)S(=O)(=O)c1ccc(C)cc1 | Active
25 | COc1ccccc1N(CC(=O)Nc1ccccc1F)S(=O)(=O)c1ccc(C)cc1 | Active
26 | COc1ccccc1N(CC(=O)Nc1ncc[nH]1)S(=O)(=O)c1ccc(C)cc1 | Active

Row | SMILES | Activity
27 | COc1cccc(NC(=O)CN(c2ccccc2OC)S(=O)(=O)c2ccc(C)cc2)c1 | Active
28 | COc1ccncc1NC(=O)CN(c1ccccc1OC)S(=O)(=O)c1ccc(SC)cc1 | Active
29 | COc1ccccc1N(CC(=O)Nc1ccc2ncccc2c1)S(=O)(=O)c1ccc(C)cc1 | Active
30 | COc1ccccc1N(CC(=O)Nc1nccs1)S(=O)(=O)c1ccc(C)cc1 | Active
31 | COc1ccc(OC)c(NC(=O)CN(c2ccccc2OC)S(=O)(=O)c2ccc(SC)cc2)c1 | Active
32 | COC(=O)c1ccccc1NC(=O)CN(c1ccccc1OC)S(=O)(=O)c1ccc(C)cc1 | Active
33 | CCOc1ccccc1NC(=O)CN(c1cccc(OC)c1)S(=O)(=O)c1ccc(C)cc1 | Active
34 | COc1ccc(OC)c(NC(=O)CN(C(=O)c2ccc(Cl)cc2)c2ccccc2OC)c1 | Active
35 | CCOc1ncccc1NC(=O)CN(c1ccccc1OC)S(=O)(=O)c1ccc(C)cc1 | Active
36 | COc1ccccc1N(CC(=O)Nc1ncccc1OC)S(=O)(=O)c1ccc(C)cc1 | Active
37 | COc1ccncc1NC(=O)CN(c1ccccc1OC)S(=O)(=O)c1ccc(C)cc1 | Active
38 | COc1ccc(NC(=O)CN(c2ccccc2OC)S(=O)(=O)c2ccc(C)cc2)c(OC)c1 | Active
39 | COc1ccccc1N(CC(=O)Nc1cccnc1OC(C)C)S(=O)(=O)c1ccc(C)cc1 | Active
40 | COc1ccc(NC(=O)CN(c2ccccc2OC)S(=O)(=O)c2ccc(Cl)cc2)c(OC)c1 | Active
41 | COc1ccccc1N(CC(=O)Nc1ccccc1)S(=O)(=O)c1ccc(C)cc1 | Active
42 | CCOc1ccccc1NC(=O)CN(c1ccccc1F)S(=O)(=O)c1ccc(C)cc1 | Active

System: P19
Assay: Induction of neurite outgrowth in mouse P19 cells transfected with neuroD2 at 10 uM after 48 hrs by DAPI staining based confocal fluorescence image analyzer relative to control
Format: functional
Conditions: not given
Procedure, shortened: as §1

Row | SMILES | fold change (FC)
43 | COc1ccc(OC)c(NC(=O)CN(c2ccccc2OC)S(=O)(=O)c2ccc(F)cc2)c1 | 2.5
44 | COc1ccc(OC)c(NC(=O)CN(c2ccccc2OC)S(=O)(=O)c2ccc(Br)cc2)c1 | 5
45 | COc1ccccc1N(CC(=O)Nc1cccc2ncccc12)S(=O)(=O)c1ccc(C)cc1 | 1.3
46 | CCc1ccccc1NC(=O)CN(c1ccccc1OC)S(=O)(=O)c1ccc(C)cc1 | 0.8
47 | CCOc1ccccc1NC(=O)CN(c1ccccc1C)S(=O)(=O)c1ccc(C)cc1 | 2.6
48 | CCOc1ccccc1NC(=O)CN(c1ccccc1Cl)S(=O)(=O)c1ccc(C)cc1 | 2.6
49 | CCOc1ccccc1NC(=O)CN(c1ccccc1)S(=O)(=O)c1ccc(C)cc1 | 2.5
50 | COc1ccncc1NC(=O)CN(c1ccccc1OC)S(=O)(=O)c1ccc(Br)cc1 | 3.7
51 | COc1ccccc1N(CC(=O)Nc1ccccc1Br)S(=O)(=O)c1ccc(C)cc1 | 2.1
52 | COc1ccc(S(=O)(=O)N(CC(=O)Nc2cc(OC)ccc2OC)c2ccccc2OC)cc1 | 2.3
53 | COc1ccccc1N(CC(=O)Nc1cccnc1OC)S(=O)(=O)c1ccc(C)cc1 | 2.8
54 | COc1ccccc1N(CC(=O)Nc1cnc2ccccc2c1)S(=O)(=O)c1ccc(C)cc1 | 3.6
55 | COc1ccccc1N(CC(=O)Nc1ccccc1F)S(=O)(=O)c1ccc(C)cc1 | 2.1
56 | COc1cccc(NC(=O)CN(c2ccccc2OC)S(=O)(=O)c2ccc(C)cc2)c1 | 1.8
57 | COc1ccncc1NC(=O)CN(c1ccccc1OC)S(=O)(=O)c1ccc(SC)cc1 | 3.9
58 | COc1ccccc1N(CC(=O)Nc1ccc2ncccc2c1)S(=O)(=O)c1ccc(C)cc1 | 1
59 | COc1ccc(OC)c(NC(=O)CN(c2ccccc2OC)S(=O)(=O)c2ccc(SC)cc2)c1 | 3.2
60 | COC(=O)c1ccccc1NC(=O)CN(c1ccccc1OC)S(=O)(=O)c1ccc(C)cc1 | 3
61 | CCOc1ccccc1NC(=O)CN(c1cccc(OC)c1)S(=O)(=O)c1ccc(C)cc1 | 3.1
62 | COc1ccc(OC)c(NC(=O)CN(C(=O)c2ccc(Cl)cc2)c2ccccc2OC)c1 | 1
63 | CCOc1ncccc1NC(=O)CN(c1ccccc1OC)S(=O)(=O)c1ccc(C)cc1 | 2.1
64 | COc1ccccc1N(CC(=O)Nc1ncccc1OC)S(=O)(=O)c1ccc(C)cc1 | 1.6
65 | COc1ccncc1NC(=O)CN(c1ccccc1OC)S(=O)(=O)c1ccc(C)cc1 | 4.2
66 | COc1ccc(NC(=O)CN(c2ccccc2OC)S(=O)(=O)c2ccc(C)cc2)c(OC)c1 | 2.7
67 | COc1ccccc1N(CC(=O)Nc1cccnc1OC(C)C)S(=O)(=O)c1ccc(C)cc1 | 2.3
68 | COc1ccc(NC(=O)CN(c2ccccc2OC)S(=O)(=O)c2ccc(Cl)cc2)c(OC)c1 | 4.2
69 | COc1ccccc1N(CC(=O)Nc1ccccc1)S(=O)(=O)c1ccc(C)cc1 | 2
70 | CCOc1ccccc1NC(=O)CN(c1ccccc1F)S(=O)(=O)c1ccc(C)cc1 | 2.9

System: P19
Assay: Induction of neurite outgrowth in mouse P19 cells transfected with neuroD2 <1 uM after 48 hrs by DAPI staining based confocal fluorescence image analyzer relative to control
Format: functional, cell-based
Conditions: not given
Procedure, shortened: as §1

Row | SMILES | Activity
71 | CCOc1ccccc1NC(=O)CN(c1ccccc1OC)S(=O)(=O)c1ccc(C)cc1 | inactive

System: Cerebral cortex neuron
Assay: Induction of neurite outgrowth in Sprague-Dawley rat primary cortical neurons at 1 to 10 uM after 48 hrs by DAPI staining based confocal fluorescence image analyzer
Format: functional, cell-based
Conditions: not given
Procedure, shortened: as §2

Row | SMILES | Activity
72 | COc1ccc(OC)c(NC(=O)CN(c2ccccc2OC)S(=O)(=O)c2ccc(F)cc2)c1 | Active
73 | COc1ccc(OC)c(NC(=O)CN(c2ccccc2OC)S(=O)(=O)c2ccc(Br)cc2)c1 | Active
74 | COc1ccccc1N(CC(=O)Nc1cccc2ncccc12)S(=O)(=O)c1ccc(C)cc1 | Active
75 | CCOc1ccccc1NC(=O)CN(c1ccccc1C)S(=O)(=O)c1ccc(C)cc1 | Active
76 | CCOc1ccccc1NC(=O)CN(c1ccccc1Cl)S(=O)(=O)c1ccc(C)cc1 | Active
77 | CCOc1ccccc1NC(=O)CN(c1ccccc1)S(=O)(=O)c1ccc(C)cc1 | Active
78 | COc1ccncc1NC(=O)CN(c1ccccc1OC)S(=O)(=O)c1ccc(Br)cc1 | Active
79 | CCOc1ccccc1NC(=O)CN(c1ccccc1OC)S(=O)(=O)c1ccc(C)cc1 | Active
80 | COc1ccccc1N(CC(=O)Nc1ccccc1Br)S(=O)(=O)c1ccc(C)cc1 | Active
81 | COc1ccc(S(=O)(=O)N(CC(=O)Nc2cc(OC)ccc2OC)c2ccccc2OC)cc1 | Active
82 | COc1ccccc1N(CC(=O)Nc1cccnc1OC)S(=O)(=O)c1ccc(C)cc1 | Active
83 | COc1ccccc1N(CC(=O)Nc1cnc2ccccc2c1)S(=O)(=O)c1ccc(C)cc1 | Active
84 | COc1ccccc1N(CC(=O)Nc1ccccc1F)S(=O)(=O)c1ccc(C)cc1 | Active
85 | COc1cccc(NC(=O)CN(c2ccccc2OC)S(=O)(=O)c2ccc(C)cc2)c1 | Active
86 | COc1ccncc1NC(=O)CN(c1ccccc1OC)S(=O)(=O)c1ccc(SC)cc1 | Active
87 | COc1ccccc1N(CC(=O)Nc1ccc2ncccc2c1)S(=O)(=O)c1ccc(C)cc1 | Active
88 | COc1ccc(OC)c(NC(=O)CN(c2ccccc2OC)S(=O)(=O)c2ccc(SC)cc2)c1 | Active
89 | COC(=O)c1ccccc1NC(=O)CN(c1ccccc1OC)S(=O)(=O)c1ccc(C)cc1 | Active
90 | CCOc1ccccc1NC(=O)CN(c1cccc(OC)c1)S(=O)(=O)c1ccc(C)cc1 | Active
91 | CCOc1ncccc1NC(=O)CN(c1ccccc1OC)S(=O)(=O)c1ccc(C)cc1 | Active
92 | COc1ccccc1N(CC(=O)Nc1ncccc1OC)S(=O)(=O)c1ccc(C)cc1 | Active
93 | COc1ccncc1NC(=O)CN(c1ccccc1OC)S(=O)(=O)c1ccc(C)cc1 | Active
94 | COc1ccc(NC(=O)CN(c2ccccc2OC)S(=O)(=O)c2ccc(C)cc2)c(OC)c1 | Active
95 | COc1ccccc1N(CC(=O)Nc1cccnc1OC(C)C)S(=O)(=O)c1ccc(C)cc1 | Active
96 | COc1ccc(NC(=O)CN(c2ccccc2OC)S(=O)(=O)c2ccc(Cl)cc2)c(OC)c1 | Active
97 | COc1ccccc1N(CC(=O)Nc1ccccc1)S(=O)(=O)c1ccc(C)cc1 | Active
98 | CCOc1ccccc1NC(=O)CN(c1ccccc1F)S(=O)(=O)c1ccc(C)cc1 | Active
